Assay results taken from ChEMBL document CHEMBL4251669, “Identification of Gibberellic Acid Derivatives That Deregulate Cholesterol Metabolism in Prostate Cancer Cells” (2018).
Calls of active or inactive are those of the source. The rule behind the calls is not given here.

Legend:
[1] = system: LNCaP; experiment: Cytotoxicity against human LNCAP cells assessed as reduction in cell viability at 10 uM after 72 hrs by alamar blue assay relative to control; format: functional
In short: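 LNCaP cells (ATCC) in phenol-red-free RPMI-1640 with 5% FBS, 37 °C, 5% CO2, seeded 4000/well for 24 h, then exposed 72 h. Stocks in DMSO, final DMSO 0.3%; DMSO as negative and vinblastine 50 nM as positive control. Viability read by alamarBlue metabolic reduction. Triplicate points, at least three independent experiments.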

[2] = system: LNCaP; experiment: Induction of cholesterol metabolism deregulation in human LNCAP cells assessed as reduction in NBD-cholesterol uptake at 30 uM after 48 hrs by DAPI/Alexa fluor 633 phalloidin staining based high-content imaging analysis; format: functional, cell-based
In short: (§1)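 LNCaP seeded 72 h on poly-L-ornithine-coated plates and treated 48 h in three replicate wells: DMSO vehicle, compounds at 30 μM, TOFA 10 μM or orlistat 20 μM. Then 3 h at 37 °C in serum-free RPMI with 0.2% BSA and 15 μM NBD-cholesterol. PFA-fixed, glycine-quenched, stained with DAPI and phalloidin. Imaged at 10× to 1000 cells/well; per-cell NBD mean fluorescence, about 3000 cells/treatment, mean ± SD.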

[3] = system: LNCaP; experiment: Induction of cholesterol metabolism deregulation in human LNCAP cells assessed as effect on fatty acid uptake at 30 uM after 48 hrs by DAPI/Alexa fluor 633 phalloidin staining based high-content imaging analysis; format: functional, cell-based
[4] = system: LNCaP; experiment: Induction of cholesterol metabolism deregulation in human LNCAP cells assessed as effect on cellular lipid content at 30 uM after 48 hrs by DAPI/Alexa fluor 633 phalloidin staining based high-content imaging analysis; format: functional, cell-based
[5] = system: LNCaP; experiment: Induction of cholesterol metabolism deregulation in human LNCAP cells assessed as reduction in free NBD-cholesterol uptake
[6] = system: LNCaP; experiment: Induction of cholesterol metabolism deregulation in human LNCAP cells assessed as reduction in NBD-cholesterol uptake at 20 uM after 48 hrs by DAPI/Alexa fluor 633 phalloidin staining based high-content imaging analysis; format: functional, cell-based; in short: as §1
[7] = system: LNCaP; experiment: Induction of cholesterol metabolism deregulation in human LNCAP cells assessed as reduction in NBD-cholesterol uptake at 10 uM after 48 hrs by DAPI/Alexa fluor 633 phalloidin staining based high-content imaging analysis; format: functional, cell-based

Compound: C=C1C[C@]23C[C@@]1(O)CC[C@H]2[C@@]12C=C[C@H](O)[C@](C)(C(=O)O1)[C@H]2[C@@H]3C(=O)O [GIBBERELLIN GA3]
- Activity [1]: <30%
- Activity [2]: Active
- Activity [3]: inactive
- Activity [4]: inactive

Compound: C=C1C[C@]23C[C@@]1(O)CC[C@H]2[C@@]12C=C[C@H](O)[C@](C)(C(=O)O1)[C@H]2[C@@H]3C(=O)NCc1ccc(F)cc1
- Activity [1]: <30%

Compound: C=C1C[C@]23C[C@@]1(O)CC[C@H]2[C@@]12C=C[C@H](O)[C@](C)(C(=O)O1)[C@H]2[C@@H]3C(=O)NCCc1ccccn1
- Activity [1]: <30%
- Activity [2]: Active
- Activity [3]: inactive
- Activity [4]: inactive
- Activity [5]: Active

Compound: C=C1C[C@]23C[C@@]1(O)CC[C@H]2[C@@]12C=C[C@H](O)[C@](C)(C(=O)O1)[C@H]2[C@@H]3C(=O)NCc1ccccc1
- Activity [1]: <30%

Compound: C=C1C[C@]23C[C@@]1(O)CC[C@H]2[C@@]12C=C[C@H](O)[C@](C)(C(=O)O1)[C@H]2[C@@H]3C(=O)NCCc1ccc(OC)cc1
- Activity [1]: <30%

Compound: CCCCCCCCCCC[C@@H](C[C@@H]1OC(=O)[C@H]1CCCCCC)OC(=O)[C@H](CC(C)C)NC=O
- Activity [6]: Active

Compound: C=C1C[C@]23C[C@@]1(O)CC[C@H]2[C@@]12C=C[C@H](O)[C@](C)(C(=O)O1)[C@H]2[C@@H]3C(=O)NCCc1ccccc1
- Activity [1]: <30%

Compound: C=C1C[C@]23C[C@@]1(O)CC[C@H]2[C@@]12C=C[C@H](O)[C@](C)(C(=O)O1)[C@H]2[C@@H]3C(=O)NCc1ccc(OC)cc1
- Activity [1]: <30%

Compound: C=C1C[C@]23C[C@@]1(O)CC[C@H]2[C@@]12C=C[C@H](O)[C@](C)(C(=O)O1)[C@H]2[C@@H]3C(=O)NCCc1cccs1
- Activity [1]: <30%

Compound: C=C1C[C@]23C[C@@]1(O)CC[C@H]2[C@@]12C=C[C@H](O)[C@](C)(C(=O)O1)[C@H]2[C@@H]3C(=O)NCc1ccc(Cl)cc1
- Activity [1]: <30%
- Activity [2]: Active
- Activity [3]: inactive
- Activity [4]: inactive
- Activity [5]: Active

Compound: C=C1C[C@]23C[C@@]1(O)CC[C@H]2[C@@]12C=C[C@H](O)[C@](C)(C(=O)O1)[C@H]2[C@@H]3C(=O)NCCc1ccc(Cl)cc1
- Activity [1]: <30%

Compound: CCCCCCCCCCCCCCOc1ccc(C(=O)O)o1
- Activity [7]: Active

Compound: C=C1C[C@]23C[C@@]1(O)CC[C@H]2[C@@]12C=C[C@H](O)[C@](C)(C(=O)O1)[C@H]2[C@@H]3C(=O)NCc1ccc(Br)cc1
- Activity [1]: <30%
- Activity [2]: Active
- Activity [3]: inactive
- Activity [4]: inactive
- Activity [5]: Active

Compound: C=C1C[C@]23C[C@@]1(O)CC[C@H]2[C@@]12C=C[C@H](O)[C@](C)(C(=O)O1)[C@H]2[C@@H]3C(=O)NCCc1ccc(Br)cc1
- Activity [1]: <30%
- Activity [2]: Active
- Activity [3]: inactive
- Activity [4]: inactive
- Activity [5]: Active

Compound: C=C1C[C@]23C[C@@]1(O)CC[C@H]2[C@@]12C=C[C@H](O)[C@](C)(C(=O)O1)[C@H]2[C@@H]3C(=O)NCCc1ccc(F)cc1
- Activity [1]: <30%
- Activity [2]: Active
- Activity [3]: inactive
- Activity [4]: inactive
- Activity [5]: Active
